This is a sample that favours compounds with a hit; in the whole collection about 2.1% have one here.
zfTRPN1 agonist – agonists of zebrafish TRPN1 channel | HEK293 zebrafish TRPN1-YFP, Fluo-8 calcium fluorescence; 100% = response to 87 µM carbachol | activation, % at 3 µM | 0.18% of 220,000 active | AID 1424;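 active means activation above its plate's cutoff, the mean activation of test wells on that plate plus 3 SD, cut at about 19% in these data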;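 further: 0% = DMSO alone and 100% = 87 µM carbachol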
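System: zebrafish TRPN1-YFP in HEK293 cells / Dosing: 3 µM single point / Timing: dye loading 1 h at 37 °C, then 30 min room temperature / Signal: Fluo-8 calcium fluorescence, excitation 470-495 nm, emission 515-575 nm / Read-out basis: percent activation from peak over basal fluorescence ratio, control-normalized / Control set: high carbachol 87 µM, low DMSO alone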
CRFBP-R2 agonist – CRF-BP/CRF-R2 complex agonism; HEK293 CRF-R2/CRF-BP, calcium dye fluorescence (FLIPR); percent of saturating CRF peptide response; activation, % at 13.2 µM; 0.46% of 350,000 active;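 active means activation of at least 50%, plus an integration ratio under a set limit after plate pattern correction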;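 further: plate controls were neutral control wells without compound for no effect and CRF at EC100 for full effect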
IMP-1 inh – blocks Pseudomonas aeruginosa IMP-1 metallo-beta-lactamase | purified IMP-1, nitrocefin hydrolysis, epi-absorbance fluorescence | inhibition, % at 5.6 µM | 0.45% of 290,000 active | AID 1556;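 active means inhibition above the mean plus 3 SD of all compounds in the same screening run, cut at about 4.5% in these data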;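 further: 0% = IMP-1 with DMSO and 100% = DMSO wells lacking enzyme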
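Assay system: purified recombinant IMP-1 beta-lactamase. Input: IMP-1 0.2 nM before substrate addition. Buffer or medium: Zinc- and detergent-supplemented HEPES buffer, pH 7.1. Schedule: 25 °C, 15 min preincubation, 25 min reaction. Signal: Epi-absorbance fluorescence, 480 nm excitation, 530 nm emission. Evaluation: percent inhibition from optical density relative to buffer-blank wells.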
VIM-2 inhibitor – blocks Pseudomonas aeruginosa VIM-2 metallo-beta-lactamase. AID 1527. inhibition, % at 5.6 µM. 0.89% of 290,000 active. purified VIM-2, nitrocefin hydrolysis, epi-absorbance fluorescence;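 active means inhibition above the mean of all tested compounds plus 3 SD, cutoff set per screening run, cut at about 7.5% in these data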;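 further: red hydrolysis product quenches plate fluorescence so inhibitors raise well fluorescence; 0% = enzyme with DMSO and 100% = DMSO without enzyme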
TRPML3 agonist – agonists of human TRPML3 channel; activation, % at 3 µM; HEK293 TRPML3-YFP, Fluo-8 calcium fluorescence; 100% = the carbachol control signal; 0.29% of 220,000 active; Q8TDD5;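 active means activation above its plate's cutoff, the mean activation of the plate's test wells plus 3 SD, cut at about 12% in these data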;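 further: 0% = DMSO only wells and 100% = carbachol wells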
Target sequence (Q8TDD5 whole entry, looked up): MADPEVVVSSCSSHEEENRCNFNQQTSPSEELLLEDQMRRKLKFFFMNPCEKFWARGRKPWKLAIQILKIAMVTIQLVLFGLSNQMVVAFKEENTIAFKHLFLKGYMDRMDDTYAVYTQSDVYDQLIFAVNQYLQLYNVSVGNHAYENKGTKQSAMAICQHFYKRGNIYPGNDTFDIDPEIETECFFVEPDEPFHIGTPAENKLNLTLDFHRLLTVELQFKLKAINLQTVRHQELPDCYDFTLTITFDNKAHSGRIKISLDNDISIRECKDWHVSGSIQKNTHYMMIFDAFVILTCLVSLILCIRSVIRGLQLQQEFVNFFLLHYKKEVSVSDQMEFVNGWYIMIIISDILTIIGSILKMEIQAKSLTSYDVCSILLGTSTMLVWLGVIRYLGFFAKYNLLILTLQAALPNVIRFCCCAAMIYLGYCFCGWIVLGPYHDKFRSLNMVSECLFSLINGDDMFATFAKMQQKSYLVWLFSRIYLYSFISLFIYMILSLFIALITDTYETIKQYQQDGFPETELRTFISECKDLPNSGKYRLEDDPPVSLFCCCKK
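system = HEK293 cells stably carrying human TRPML3-YFP | doses = one concentration, 3 µM nominal, 0.3% DMSO | timing = dye loading 1 h 37 °C then 30 min ambient, 125 s read | detection = Fluo-8 calcium dye fluorescence, ex 470-495, em 515-575 nm | benchmarks = high control carbachol 87 µM, low control DMSO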
CRFBP-R2 block – CRF-BP/CRF-R2 complex antagonism; HEK293 CRF-R2/CRF-BP, CRF-induced calcium fluorescence; inhibition, % at 11.8 µM; 0.59% of 350,000 active; AID 588475;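 active means inhibition of the ligand-induced calcium signal above about 50% at the single tested concentration, limit read from the data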
* = called active by the depositor.

What do the screens show for `Nc1c(C(=O)c2ccccc2)sc2nsc(SCCN3CCOCC3)c12`?
zfTRPN1 agonist: 8; CRFBP-R2 agonist: 69*; IMP-1 inh: -2; VIM-2 inhibitor: 2; TRPML3 agonist: 4; CRFBP-R2 block: -92

Results for C=C1[C@@H](CCO)N(S(=O)(=O)C(C)(C)C)C[C@@H]1C ?
CRFBP-R2 agonist: 2; CRFBP-R2 block: 5

Results for COc1ccc(CN2C(=O)NC(C)(c3ccc(C)cc3)C2=O)cc1F (stereo not drawn) ?
zfTRPN1 agonist: 1; CRFBP-R2 agonist: -1; IMP-1 inh: 1; VIM-2 inhibitor: 0; TRPML3 agonist: 0; CRFBP-R2 block: 1

What do the screens show for `Cc1cccc(C(=O)N/N=C/c2coc3ccccc3c2=O)c1`?
CRFBP-R2 agonist: -3; IMP-1 inh: 5.8*; VIM-2 inhibitor: -4; CRFBP-R2 block: -8

How did O=C(NC1CCCC1)c1sc(=S)n2c1[nH]c(=O)c1ccccc12 do in these assays?
zfTRPN1 agonist: 2; CRFBP-R2 agonist: 87*; IMP-1 inh: 1; VIM-2 inhibitor: 4; TRPML3 agonist: 0; CRFBP-R2 block: 30

Results for Cc1cc(OC(C)C(=O)NCC(O)c2ccccc2)c2c(C)c(C)c(=O)oc2c1 (stereo not drawn) ?
CRFBP-R2 agonist: -3; IMP-1 inh: -3; VIM-2 inhibitor: -1; CRFBP-R2 block: -16

What do the screens show for `Cc1ccc([N+](=O)[O-])cc1NC(=O)Nc1cccc(F)c1`?
zfTRPN1 agonist: 24*; CRFBP-R2 agonist: 12; IMP-1 inh: -2; VIM-2 inhibitor: -4; TRPML3 agonist: 11; CRFBP-R2 block: 29

Results for Cc1c(N=C2N=C(NC(=O)c3cccs3)c3ccccc32)c(=O)n(-c2ccccc2)n1C ?
zfTRPN1 agonist: 0; CRFBP-R2 agonist: 89*; IMP-1 inh: -3; VIM-2 inhibitor: -2; TRPML3 agonist: 1; CRFBP-R2 block: -66

How did CCOc1cc(/C=C2\CCCc3c2nc2ccccc2c3C(=O)O)ccc1OC do in these assays?
CRFBP-R2 agonist: 201*; IMP-1 inh: 6.9*; VIM-2 inhibitor: 3; CRFBP-R2 block: -182

How did COc1ccccc1Nc1nc(N)nc(CSC(=S)N2CCCCC2)n1 do in these assays?
zfTRPN1 agonist: -1; CRFBP-R2 agonist: 2; IMP-1 inh: -2; VIM-2 inhibitor: -3; TRPML3 agonist: 0; CRFBP-R2 block: 8

What do the screens show for `CCOC(=O)[C@H]1[C@H]2COc3ccccc3[C@@H]2N2C(=O)c3c(C)cc(C)cc3NC(=O)[C@@]12C`?
CRFBP-R2 agonist: -1; CRFBP-R2 block: 0

What do the screens show for `COc1cc2ncnc(NCCCN3CCOCC3)c2cc1OC`?
zfTRPN1 agonist: -3; CRFBP-R2 agonist: 1; IMP-1 inh: 1; VIM-2 inhibitor: 3; TRPML3 agonist: 0; CRFBP-R2 block: -1

How did CCOc1ccc(S(=O)(=O)N(CC)CC(=O)NCc2ccncc2)cc1 do in these assays?
CRFBP-R2 agonist: -1; IMP-1 inh: 0; VIM-2 inhibitor: 1; CRFBP-R2 block: 32

How did Clc1ccc(-c2csc(N3CCOCC3)n2)cc1 do in these assays?
zfTRPN1 agonist: 0; CRFBP-R2 agonist: -7; IMP-1 inh: -1; VIM-2 inhibitor: -1; TRPML3 agonist: 1; CRFBP-R2 block: 77*

What do the screens show for `O=C1/C(=C/c2ccco2)SC(=S)N1C1CCS(=O)(=O)C1` (stereo not drawn)?
zfTRPN1 agonist: 0; CRFBP-R2 agonist: -1; IMP-1 inh: 3; VIM-2 inhibitor: -3; TRPML3 agonist: 0; CRFBP-R2 block: -4

What do the screens show for `CCNC(=S)N(CCc1ccc(S(N)(=O)=O)cc1)C1CC(=O)N(c2ccccc2)C1=O` (stereo not drawn)?
zfTRPN1 agonist: 8; CRFBP-R2 agonist: 97*; IMP-1 inh: -2; VIM-2 inhibitor: -1; TRPML3 agonist: 2; CRFBP-R2 block: -95

Results for COc1cc(-c2noc(C)c2-c2ccc(N(C)C)nc2)cc(OC)c1OC ?
CRFBP-R2 agonist: 53*; IMP-1 inh: -4; VIM-2 inhibitor: -1; CRFBP-R2 block: -17

How did CC(C)NC(=O)c1cccc2c1-c1ccccc1C2=O do in these assays?
CRFBP-R2 agonist: -1; IMP-1 inh: -4; VIM-2 inhibitor: -1; CRFBP-R2 block: -2

Results for Cc1c(CNCCc2ccccc2Cl)c(C(=O)O)c(C)n1-c1ccccc1 ?
CRFBP-R2 agonist: -2; IMP-1 inh: -1; VIM-2 inhibitor: 3; CRFBP-R2 block: -5

What do the screens show for `Cc1ccc(NC(=O)CSc2ncccn2)cc1S(=O)(=O)N1CCCCC1`?
CRFBP-R2 agonist: -2; CRFBP-R2 block: 21

Results for CCOc1ccc(C(C)=O)cc1Cn1nc(C(=O)O)c2ccccc2c1=O ?
zfTRPN1 agonist: -1; CRFBP-R2 agonist: -2; IMP-1 inh: -3; VIM-2 inhibitor: 9.8*; TRPML3 agonist: -1; CRFBP-R2 block: -70

What do the screens show for `Cc1cc(C)cc(NC(=S)N2C3CCCC2CC(NC(=O)C2CC2)C3)c1` (stereo not drawn)?
CRFBP-R2 agonist: -1; IMP-1 inh: -1; VIM-2 inhibitor: 1; CRFBP-R2 block: -5

What do the screens show for `CCN(CC)CCCNC(=O)c1ccc2c(Cl)c3c(nc2c1)CCCC3`?
zfTRPN1 agonist: -1; CRFBP-R2 agonist: 1; IMP-1 inh: -3; VIM-2 inhibitor: 9.3*; TRPML3 agonist: 1; CRFBP-R2 block: 8

Results for Cc1ccc(N2CCCn3c2cc(C)c(C#N)c3=O)cc1Cl ?
zfTRPN1 agonist: 1; CRFBP-R2 agonist: -1; IMP-1 inh: -1; VIM-2 inhibitor: 7.8*; TRPML3 agonist: 0; CRFBP-R2 block: -5

What do the screens show for `O=C(/C=C/c1ccco1)OCc1nnc(-c2ccc(Cl)cc2)o1`?
zfTRPN1 agonist: 0; CRFBP-R2 agonist: 1; IMP-1 inh: 1; VIM-2 inhibitor: -2; TRPML3 agonist: 0; CRFBP-R2 block: 87*

Results for N#C/C(=N\Nc1cccc([N+](=O)[O-])c1)C(=O)c1ccc(Br)cc1 ?
zfTRPN1 agonist: 12; CRFBP-R2 agonist: 22; IMP-1 inh: 0; VIM-2 inhibitor: 0; TRPML3 agonist: 5; CRFBP-R2 block: 52*

What do the screens show for `Cc1ccc(NS(=O)(=O)c2ccc(C(=O)Nc3nncs3)cc2)cc1`?
CRFBP-R2 agonist: 4; CRFBP-R2 block: 110*

Results for CS(=O)(=O)c1cccc(S(=O)(=O)N2CCCCCC2)c1 ?
CRFBP-R2 agonist: 1; IMP-1 inh: -2; VIM-2 inhibitor: -1; CRFBP-R2 block: -18

How did Cn1c2ccccc2c(=O)c2c(=O)n(C3CCCCC3)c(-c3ccco3)nc21 do in these assays?
zfTRPN1 agonist: 3; CRFBP-R2 agonist: 99*; IMP-1 inh: 0; VIM-2 inhibitor: 2; TRPML3 agonist: 1; CRFBP-R2 block: 33

What do the screens show for `CCc1cc(=O)oc2c3c(cc(OCC(=O)NCc4cccnc4)c12)OC(C)(C)CC3`?
CRFBP-R2 agonist: -2; IMP-1 inh: -6; VIM-2 inhibitor: 3; CRFBP-R2 block: 1

Source: PubChem BioAssay
